# Reference: ChEMBL document CHEMBL3244366, “Synthesis and biochemical evaluation of inhibitors of estrogen biosynthesis” (J Med Chem, 1978)
# Columns and labels:
# Aromatase [1] = molecular target: T1, Aromatase (Homo sapiens, UniProt P11511); experiment: Inhibition of human placental microsomal aromatase assessed as inhibition of [C14]estrone/[C14]estradiol formation using 1.25 uM [C14]androstenedione substrate at 12.5 uM by liquid scintillation counting
# T1 sequence (P11511 whole entry): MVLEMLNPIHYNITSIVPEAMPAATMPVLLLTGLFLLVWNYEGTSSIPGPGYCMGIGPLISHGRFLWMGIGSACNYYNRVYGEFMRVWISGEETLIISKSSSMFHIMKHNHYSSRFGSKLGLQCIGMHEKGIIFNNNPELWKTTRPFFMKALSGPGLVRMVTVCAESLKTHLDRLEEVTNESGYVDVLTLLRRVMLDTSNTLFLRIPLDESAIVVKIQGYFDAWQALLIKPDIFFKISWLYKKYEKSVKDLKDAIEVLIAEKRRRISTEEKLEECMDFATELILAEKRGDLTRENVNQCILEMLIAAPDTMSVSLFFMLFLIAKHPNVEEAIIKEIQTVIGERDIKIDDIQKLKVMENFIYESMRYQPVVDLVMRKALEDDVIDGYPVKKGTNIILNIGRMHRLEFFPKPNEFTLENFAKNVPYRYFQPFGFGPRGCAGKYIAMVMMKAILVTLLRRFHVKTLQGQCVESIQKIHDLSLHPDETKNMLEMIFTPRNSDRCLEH
# In short: (§1)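 Screen, run in duplicate: [14C]androstenedione 1.25 μM with inhibitor at 6.25 or 12.5 μM, human placental microsomes (0.25 mg protein/3.0 mL), NADPH-generating system (NADP+ 1.71 mM, glucose 6-phosphate 2.85 mM, G6PDH) in 0.1 M phosphate pH 7.0. 5 min preincubation, then 15.0 min at 37 °C; estrogens separated on alumina TLC and counted; expressed as percent inhibition versus uninhibited controls.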
# Aromatase [2] = molecular target: T1, Aromatase; experiment: Inhibition of human placental microsomal aromatase assessed as inhibition of [C14]estrone/[C14]estradiol formation using 1.25 uM [C14]androstenedione substrate at 6.25 uM by liquid scintillation counting; in short: as §1
# Aromatase [3] = molecular target: T1, Aromatase; experiment: Apparent inhibition of human placental microsomal aromatase assessed as [C14]estrone/[C14]estradiol formation using 0.075 to 0.515 uM [C14]androstenedione substrate by liquid scintillation counting; details: read-out: Ki(app)
# In short: (§2)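 Twice-washed human term placental microsomes (0.25 mg protein) in 3.5 mL 0.1 M sodium phosphate pH 7.0 with NADP+ 1.71 mM, glucose 6-phosphate 2.85 mM, G6PDH 1.0 unit; [14C]androstenedione 0.075–0.515 μM plus one inhibitor level; 37 °C, 8.0 min (<10% product). Estrogens extracted with ethyl acetate, alumina TLC, counted; duplicates; apparent Ki and inhibition type from weighted Lineweaver-Burk.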
# Aromatase [4] = molecular target: T1, Aromatase; experiment: Competitive inhibition of human placental microsomal aromatase assessed as [C14]estrone/[C14]estradiol formation using [C14]androstenedione substrate by liquid scintillation counting; in short: as §2
SMILES,inhibition at 12.5 µM (Aromatase [1]) [%],inhibition at 6.25 µM (Aromatase [2]) [%],Ki (Aromatase [3]) [nM],inhibition (INH) (Aromatase [4])
CCN(CC)c1ccc(CS[C@H]2CC(=O)C=C3CC[C@@H]4[C@H](CC[C@]5(C)C(=O)CC[C@@H]45)[C@]32C)cc1,36.3,32.2,,
C[C@@]12C(=CC(=O)C[C@@H]1Sc1ccccc1)CC[C@@H]1[C@@H]2CC[C@]2(C)C(=O)CC[C@@H]12,24.2,21.2,,
CCOC(=O)CS[C@@H]1CC2=CC(=O)CC[C@]2(C)[C@H]2CC[C@]3(C)C(=O)CC[C@H]3[C@H]12,72.4,,,
CCCCS[C@@H]1CC2=CC(=O)CC[C@]2(C)[C@H]2CC[C@]3(C)C(=O)CC[C@H]3[C@H]12,74.1,62.4,57,Active
C[C@]12CCC(=O)C=C1C[C@@H](SCCCc1ccccc1)[C@@H]1[C@@H]2CC[C@]2(C)C(=O)CC[C@@H]12,66.4,68.4,,
C[C@]12CCC(=O)C=C1C[C@@H](Sc1ccc(N)cc1)[C@@H]1[C@@H]2CC[C@]2(C)C(=O)CC[C@@H]12,95,55.6,18,Active
COc1ccc(S[C@@H]2CC3=CC(=O)CC[C@]3(C)[C@H]3CC[C@]4(C)C(=O)CC[C@H]4[C@H]23)cc1,64.9,35.3,,
COc1ccc(CS[C@@H]2CC3=CC(=O)CC[C@]3(C)[C@H]3CC[C@]4(C)C(=O)CC[C@H]4[C@H]23)cc1,63,64,31,Active
C[C@]12CCC(=O)C=C1C[C@@H](SCc1ccccc1)[C@@H]1[C@@H]2CC[C@]2(C)C(=O)CC[C@@H]12,84.1,66.7,69,Active
C[C@]12CCC(=O)C=C1C[C@@H](Sc1ccccc1)[C@@H]1[C@@H]2CC[C@]2(C)C(=O)CC[C@@H]12,46.7,45.3,,
C[C@@]12C(=CC(=O)C[C@@H]1SCc1ccccc1)CC[C@@H]1[C@@H]2CC[C@]2(C)C(=O)CC[C@@H]12,15.5,20.8,,
CCN(CC)c1ccc(CS[C@@H]2CC3=CC(=O)CC[C@]3(C)[C@H]3CC[C@]4(C)C(=O)CC[C@H]4[C@H]23)cc1,42.3,45.1,,
C[C@]12CCC(=O)C=C1C[C@@H](SCCc1ccccc1)[C@@H]1[C@@H]2CC[C@]2(C)C(=O)CC[C@@H]12,82.8,75.7,62,Active
